Activity calls are given as the source filed them. No cut-off for these calls is given here.
Tests used:
Assay type in all cases: functional
DU-145 = assay: Growth inhibition of human DU145 cells at 10 uM after 48 hrs by SRB assay; conditions: DU-145, 48 h, read-out: GI
Procedure, shortened: (§1)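 Cells grown in RPMI 1640 with 5% FBS and 2 mM L-glutamine, plated at 5000–40,000 cells/well by doubling time and preincubated 24 h (37 °C, 5% CO2); a time-zero plate is TCA-fixed. Single dose added, then 48 h incubation. Fixed with cold TCA, stained with 0.4% SRB, dye solubilized in 10 mM Tris base, absorbance at 515 nm; percent growth vs time-zero and untreated control.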

IGROV-1 = assay: Growth inhibition of human IGROV1 cells at 10 uM after 48 hrs by SRB assay; conditions: IGROV-1, 48 h, read-out: GI; procedure, shortened: as §1
A549 = assay: Growth inhibition of human A549 cells at 10 uM after 48 hrs by SRB assay; conditions: A549, 48 h, read-out: GI; procedure, shortened: as §1
OVCAR-4 = assay: Growth inhibition of human OVCAR4 cells at 10 uM after 48 hrs by SRB assay; conditions: OVCAR-4, 48 h, read-out: GI; procedure, shortened: as §1
SR = assay: Growth inhibition of human SR cells at 10 uM after 48 hrs by SRB assay; conditions: read-out: GI
Procedure, shortened: (§2)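 NCI 60-cell-line screen with a single 10 µM dose. Cells are grown in RPMI 1640 with 5% FBS and 2 mM L-glutamine, plated at 5000–40,000 cells/well according to doubling time, and preincubated 24 h at 37 °C, 5% CO2; time-zero plates are TCA-fixed at that point. Drug exposure is 48 h. Adherent cells are fixed with cold TCA, stained with 0.4% SRB in 1% acetic acid and read at 515 nm. Percent growth is calculated relative to time-zero and untreated controls and reported as GI%.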

SNB-75 = assay: Growth inhibition of human SNB75 cells at 10 uM after 48 hrs by SRB assay; conditions: SNB-75, 48 h, read-out: GI; procedure, shortened: as §2
COLO 205 = assay: Growth inhibition of human COLO205 cells at 10 uM after 48 hrs by SRB assay; conditions: COLO 205, 48 h, read-out: GI; procedure, shortened: as §1
MDA-MB-468 = assay: Growth inhibition of human MDA-MB-468 cells at 10 uM after 48 hrs by SRB assay; procedure, shortened: as §1
K562 = assay: Growth inhibition of human K562 cells at 10 uM after 48 hrs by SRB assay; conditions: K562, 48 h, read-out: GI; procedure, shortened: as §1
NCI-H23 = assay: Growth inhibition of human NCI-H23 cells at 10 uM after 48 hrs by SRB assay; conditions: NCI-H23, 48 h, read-out: GI; procedure, shortened: as §1
NCI-H226 = assay: Growth inhibition of human NCI-H226 cells at 10 uM after 48 hrs by SRB assay; conditions: NCI-H226, 48 h, read-out: GI; procedure, shortened: as §1
UACC-62 = assay: Growth inhibition of human UACC62 cells at 10 uM after 48 hrs by SRB assay; conditions: UACC-62, 48 h, read-out: GI; procedure, shortened: as §2
RXF 393 = assay: Growth inhibition of human RXF393 cells at 10 uM after 48 hrs by SRB assay; conditions: RXF 393, 48 h, read-out: GI; procedure, shortened: as §1
RPMI-8226 = assay: Growth inhibition of human RPMI8226 cells at 10 uM after 48 hrs by SRB assay; conditions: RPMI-8226, 48 h, read-out: GI; procedure, shortened: as §1
SK-MEL-28 = assay: Growth inhibition of human SK-MEL-28 cells at 10 uM after 48 hrs by SRB assay; conditions: SK-MEL-28, 48 h, read-out: GI; procedure, shortened: as §1
MOLT-4 = assay: Growth inhibition of human MOLT4 cells at 10 uM after 48 hrs by SRB assay; conditions: MOLT-4, 48 h, read-out: GI; procedure, shortened: as §1
M14 = assay: Growth inhibition of human M14 cells at 10 uM after 48 hrs by SRB assay; conditions: M14, 48 h, read-out: GI; procedure, shortened: as §1
OVCAR-3 = assay: Growth inhibition of human OVCAR3 cells at 10 uM after 48 hrs by SRB assay; conditions: OVCAR-3, 48 h, read-out: GI; procedure, shortened: as §1
CAKI-1 = assay: Growth inhibition of human Caki1 cells at 10 uM after 48 hrs by SRB assay; conditions: CAKI-1, 48 h, read-out: GI; procedure, shortened: as §1
MDA-MB-231 = assay: Growth inhibition of human MDA-MB-231 cells at 10 uM after 48 hrs by SRB assay; conditions: MDA-MB-231, 48 h, read-out: GI; procedure, shortened: as §1
HOP-92 = assay: Growth inhibition of human HOP92 cells at 10 uM after 48 hrs by SRB assay; conditions: HOP-92, 48 h, read-out: GI; procedure, shortened: as §1
UO-31 = assay: Growth inhibition of human UO31 cells at 10 uM after 48 hrs by SRB assay; conditions: UO-31, 48 h, read-out: GI; procedure, shortened: as §2
[1] = Growth inhibition of human NCI-ADR-RES cells at 10 uM after 48 hrs by SRB assay; conditions: read-out: GI; procedure, shortened: as §1
HCT-15 = assay: Growth inhibition of human HCT15 cells at 10 uM after 48 hrs by SRB assay; conditions: HCT-15, 48 h, read-out: GI; procedure, shortened: as §1
SF-268 = assay: Growth inhibition of human SF268 cells at 10 uM after 48 hrs by SRB assay; conditions: SF-268, 48 h, read-out: GI; procedure, shortened: as §1
NCI-H322M = assay: Growth inhibition of human NCI-H322M cells at 10 uM after 48 hrs by SRB assay; conditions: read-out: GI; procedure, shortened: as §1
A498 = assay: Growth inhibition of human A498 cells at 10 uM after 48 hrs by SRB assay; conditions: A498, 48 h, read-out: GI; procedure, shortened: as §1
ACHN = assay: Growth inhibition of human ACHN cells at 10 uM after 48 hrs by SRB assay; conditions: read-out: GI; procedure, shortened: as §1
PC-3 = assay: Growth inhibition of human PC3 cells at 10 uM after 48 hrs by SRB assay; conditions: PC-3, 48 h, read-out: GI; procedure, shortened: as §1
SK-OV-3 = assay: Growth inhibition of human SKOV3 cells at 10 uM after 48 hrs by SRB assay; conditions: SK-OV-3, 48 h, read-out: GI; procedure, shortened: as §2
CCRF-CEM = assay: Growth inhibition of human CCRF-CEM cells at 10 uM after 48 hrs by SRB assay; conditions: read-out: GI; procedure, shortened: as §1
SF-539 = assay: Growth inhibition of human SF539 cells at 10 uM after 48 hrs by SRB assay; conditions: SF-539, 48 h, read-out: GI; procedure, shortened: as §1
[2] = Growth inhibition of human HCC2998 cells at 10 uM after 48 hrs by SRB assay; conditions: HCC 2998, 48 h, read-out: GI; procedure, shortened: as §1

Row | Compound | inhibition of growth at 10 µM (DU-145) [%] | inhibition of growth at 10 µM (IGROV-1) [%] | inhibition of growth at 10 µM (A549) [%] | inhibition of growth at 10 µM (OVCAR-4) [%] | inhibition of growth at 10 µM (SR) [%] | inhibition of growth at 10 µM (SNB-75) [%] | inhibition of growth at 10 µM (COLO 205) [%] | growth inhibition (GI) (MDA-MB-468) | inhibition of growth at 10 µM (K562) [%] | inhibition of growth at 10 µM (NCI-H23) [%] | inhibition of growth at 10 µM (NCI-H226) [%] | inhibition of growth at 10 µM (UACC-62) [%] | inhibition of growth at 10 µM (RXF 393) [%] | inhibition of growth at 10 µM (RPMI-8226) [%] | inhibition of growth at 10 µM (SK-MEL-28) [%] | inhibition of growth at 10 µM (MOLT-4) [%] | inhibition of growth at 10 µM (M14) [%] | inhibition of growth at 10 µM (OVCAR-3) [%] | inhibition of growth at 10 µM (CAKI-1) [%] | inhibition of growth at 10 µM (MDA-MB-231) [%] | also measured
1 | O=c1c2cccc3c(NC4CCCCC4)ccc(c32)c2nc3ccccc3n12 | < 20 | 58.8 | 33.5 | < 20 | 98.9 | < 20 | 24.4 | Active | 33.1 | 54 | 28 | < 20 | < 20 | 24.4 | < 20 | 50.2 | < 20 | < 20 | 52.8 | < 20 | inhibition of growth at 10 µM (HOP-92): 51.5%; inhibition of growth at 10 µM (UO-31): 58.6%; inhibition of growth at 10 µM [1]: < 20%; inhibition of growth at 10 µM (HCT-15): 25.2%; inhibition of growth at 10 µM (SF-268): < 20%; inhibition of growth at 10 µM (NCI-H322M): < 20%; inhibition of growth at 10 µM (A498): < 20%; inhibition of growth at 10 µM (ACHN): 27.1%; inhibition of growth at 10 µM (PC-3): 20.1%; inhibition of growth at 10 µM (SK-OV-3): < 20%; inhibition of growth at 10 µM (CCRF-CEM): 34.6%; inhibition of growth at 10 µM (SF-539): < 20%; inhibition of growth at 10 µM [2]: 48.3%
2 | O=c1c2cccc3c(Nc4c(F)cccc4F)ccc(c32)c2nc3ccccc3n12 | < 20 | 46.6 | < 20 | < 20 | 78.5 | 20.1 | < 20 | Active | < 20 | < 20 | 24.9 | < 20 | < 20 | 24.6 | < 20 | 25.9 | < 20 | < 20 | 38 | < 20 | inhibition of growth at 10 µM (HOP-92): 35.8%; inhibition of growth at 10 µM (UO-31): 49.4%; inhibition of growth at 10 µM [1]: < 20%; inhibition of growth at 10 µM (HCT-15): 24.5%; inhibition of growth at 10 µM (SF-268): < 20%; inhibition of growth at 10 µM (NCI-H322M): < 20%; inhibition of growth at 10 µM (A498): < 20%; inhibition of growth at 10 µM (ACHN): < 20%; inhibition of growth at 10 µM (PC-3): < 20%; inhibition of growth at 10 µM (SK-OV-3): < 20%; inhibition of growth at 10 µM (CCRF-CEM): 27.5%; inhibition of growth at 10 µM (SF-539): < 20%; inhibition of growth at 10 µM [2]: 27.3%
3 | O=c1c2cccc3c(Nc4ccccn4)ccc(c32)c2nc3ccccc3n12 | < 20 | 43.4 | 29.1 | 30.9 | 29.8 | 21.4 | 29 | Active | 53.5 | 34.5 | 30.4 | 35.7 | < 20 | 51 | < 20 | 38.2 | < 20 | 30 | 48.2 | 29.4 | inhibition of growth at 10 µM (HOP-92): 45.1%; inhibition of growth at 10 µM (UO-31): 53.5%; inhibition of growth at 10 µM [1]: 25.4%; inhibition of growth at 10 µM (HCT-15): 40.8%; inhibition of growth at 10 µM (SF-268): < 20%; inhibition of growth at 10 µM (NCI-H322M): 25.5%; inhibition of growth at 10 µM (A498): < 20%; inhibition of growth at 10 µM (ACHN): 23.9%; inhibition of growth at 10 µM (PC-3): 36%; inhibition of growth at 10 µM (SK-OV-3): < 20%; inhibition of growth at 10 µM (CCRF-CEM): 48.2%; inhibition of growth at 10 µM (SF-539): < 20%; inhibition of growth at 10 µM [2]: 31.5%

Reference: ChEMBL document CHEMBL2424551, “Synthesis, in vitro evaluation and molecular modelling of naphthalimide analogue as anticancer agents” (2013)
